This note sets out measurements from ChEMBL document CHEMBL1143847, “Competitive inhibitors of the CphA metallo-beta-lactamase from Aeromonas hydrophila” (Antimicrob Agents Chemother, 2007).

Test [1] deals with Beta-lactamase (Aeromonas hydrophila) (UniProt Q44079). In words: Ratio of Kcat to Km for Aeromonas hydrophila beta lactamase CphA at pH 7.0. Summed up: (§1)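 Wild-type CphA kinetics with imipenem as substrate, measured in a mixed buffer adjusted to the stated pH with HCl or NaOH. The buffer held 40 mM sodium acetate, 20 mM each of cacodylate, MOPS, TAPS, CHES and CAPS, and 20 μg/ml BSA. Runs were at 30°C in thermostatted cells. Km and kcat came from initial rates. At pH 10 only kcat/Km was taken, because imipenem hydrolyses spontaneously.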

The target is the same in test [2]. As to the kind of experiment: Ratio of Kcat to Km for Aeromonas hydrophila beta lactamase CphA at pH 8.0. The method in brief: as §1
Test [3] has the same target. As to the kind of experiment: Ratio of Kcat to Km for Aeromonas hydrophila beta lactamase CphA at pH 9.0. The method in brief: as §1
Test [4] shares this target. In words: Ratio of Kcat to Km for Aeromonas hydrophila beta lactamase CphA at pH 10.0. The method in brief: as §1
In test [5] the target is Metallo beta-lactamase (Pseudomonas aeruginosa) (UniProt Q6TUJ4). In words: Inhibition of Pseudomonas aeruginosa 101/1477 metallo beta lactamase IMP1 expressed in Escherichia coli assessed as residual enzyme activity at 100 uM in absence of zinc.
Test [6] shares this target. In words: Inhibition of Pseudomonas aeruginosa 101/1477 metallo beta lactamase IMP1 expressed in Escherichia coli assessed as residual enzyme activity at 100 uM in presence of zinc chloride. Summed up: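 IMP-1 at 0.03–0.7 nM was preincubated 30 min at room temperature with 100 μM inhibitor in 20 mM HEPES pH 7.0 with 20 μg/ml BSA plus 100 μM ZnCl2. The reaction was then started with 100 μM imipenem. The initial rate of three samples was taken as mean percent of the rate without inhibitor ± SD.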

Another test relates to Bacillus cereus. As to the kind of experiment: Inhibition of Bacillus cereus metallo beta lactamase Bc2 assessed as residual enzyme activity at 100 uM.
Test [7] in a line: Inhibition of metallo beta lactamase VIM2 assessed as residual enzyme activity at 100 uM.
A short description of test [8]: Inhibition of metallo beta lactamase VIM4 assessed as residual enzyme activity at 100 uM.
The target of test [9] is Beta-lactamase L1 (Stenotrophomonas maltophilia) (UniProt P52700). In words: Inhibition of Stenotrophomonas maltophilia metallo beta lactamase L1 assessed as residual enzyme activity at 100 uM.
The test system of another test is Fluoribacter gormanii. As to the kind of experiment: Inhibition of Legionella gormani beta lactamase metallo FEZ1 expressed in Escherichia coli assessed as residual enzyme activity at 100 uM. Summed up: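 Purified enzyme (0.03–0.7 nM) in 20 mM HEPES pH 7.0 with 20 μg/ml BSA was preincubated 30 min at room temperature with 100 μM inhibitor, diluted from 10 mM DMSO stock. Nitrocefin (100 μM) was then added and the initial hydrolysis rate measured. Residual activity is the mean (±SD) of three samples as percent of the uninhibited rate.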

Sequence of Beta-lactamase L1 (Stenotrophomonas maltophilia) (P52700 34-290 limits assumed): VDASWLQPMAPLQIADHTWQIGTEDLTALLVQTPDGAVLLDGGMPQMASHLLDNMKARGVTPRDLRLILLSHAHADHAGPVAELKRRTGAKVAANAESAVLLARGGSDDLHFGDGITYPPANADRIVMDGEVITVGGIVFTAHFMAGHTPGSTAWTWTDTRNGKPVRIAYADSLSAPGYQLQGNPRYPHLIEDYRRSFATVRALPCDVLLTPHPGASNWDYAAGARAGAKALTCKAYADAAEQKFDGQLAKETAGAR
Sequence of Metallo beta-lactamase (Pseudomonas aeruginosa) (Q6TUJ4 as listed by the source): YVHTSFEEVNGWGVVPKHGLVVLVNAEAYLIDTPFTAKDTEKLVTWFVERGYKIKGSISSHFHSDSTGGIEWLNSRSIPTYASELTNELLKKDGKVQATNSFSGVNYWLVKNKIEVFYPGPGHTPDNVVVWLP
Sequence of Beta-lactamase (Aeromonas hydrophila) (Q44079 as listed by the source): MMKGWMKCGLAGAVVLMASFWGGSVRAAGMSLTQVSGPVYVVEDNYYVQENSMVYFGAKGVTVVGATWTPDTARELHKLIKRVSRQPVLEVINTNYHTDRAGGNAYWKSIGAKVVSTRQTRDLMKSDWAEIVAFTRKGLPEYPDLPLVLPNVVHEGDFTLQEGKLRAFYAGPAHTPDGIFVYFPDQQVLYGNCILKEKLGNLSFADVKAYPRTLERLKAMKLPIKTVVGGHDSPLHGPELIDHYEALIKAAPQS

In the case of `CC(O)[C@H]1C(=O)N2C(C(=O)O)=C(SCCNC=N)C[C@H]12` (single isomer, unassigned), the Ratio stood at 1.8 µM⁻¹ s⁻¹ in test [1], 1.7 µM⁻¹ s⁻¹ in [2], 0.78 µM⁻¹ s⁻¹ in test [3] and 0.44 µM⁻¹ s⁻¹ in [4].

Regarding `O=C(O)c1ccnc(C(=O)O)c1`, the Activity in test [5] stood at 94%; in test [6], 78%; in the test on Bacillus cereus, 97%; in test [7], 98%; in test [8], 90%; in test [9], 78%. Besides, the Activity in the test on Fluoribacter gormanii was found to be 65%.

For the compound `O=C(O)c1ccc(C(=O)O)nc1`, the Activity in [5] was 99%; in [6] it was 81%; with Bacillus cereus it was 99%; in test [7], 97%; in test [8], 97%; in test [9] it was 94%. The Activity in the test on Fluoribacter gormanii turned out to be 80%.

For `O=C(O)c1cccnc1C(=O)O`, the Activity in [5] was 89%; in test [6], 67%; in the test with Bacillus cereus it was 98%; in test [7], 106%; in test [8] it was 73%; in test [9], 93%. Moreover, in the test on Fluoribacter gormanii, the Activity came out at 62%.

With `O=C(O)c1ccccn1`, the Activity in [5] stood at 31%; in test [6], 54%; in the test on Bacillus cereus it was 95%; in test [7], 80%; in [8], 59%; in test [9], 29%. Also, the Activity in the test on Fluoribacter gormanii was 62%.

Consider `O=C(O)c1cccc(C(=O)O)n1`, for which the Activity in test [5] came to 2%; in test [6], 72%; in the test on Bacillus cereus, 95%; in [7], 96%; in test [8] it was 88%; in test [9], 92%. Moreover, in the test with Fluoribacter gormanii, the Activity stood at 77%.

In the case of `O=C(O)c1ccncc1C(=O)O`, the Activity in [5] was found to be 91%; in test [6], 88%; in the test with Bacillus cereus, 97%; in [7] it was 92%; in test [8] it was 100%; in test [9], 97%. In the test with Fluoribacter gormanii, the Activity worked out at 93%.
